Activity calls are given as the source filed them. The calls are words filed in the database; no cut-off is given here.
How the values were obtained:
HEp-2 = assay: Antiproliferative activity against human Hep2 cells after 72 hrs by MTT test; assay type: functional, cell-based; details: HEp-2, 72 h
Procedure, shortened: (§1)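 Cells grown as monolayers in DMEM with 10% FBS, 2 mM L-glutamine, penicillin and streptomycin at 37 °C, 5% CO2. Seeded on day 0 at 1 · 10⁴/mL (HeLa, Hep-2, MiaPaCa-2, SW620), 2 · 10⁴/mL (MCF-7) or 3 · 10⁴/mL (WI 38). Five dilutions (10^-8 to 5 · 10^-6 mol/l), 72 h, MTT read-out. Quadruplicate, three experiments. IC50 by linear regression of percentage growth.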

HeLa = assay: Antiproliferative activity against human HeLa cells after 72 hrs by MTT test; assay type: functional, cell-based; procedure, shortened: as §1
MIA PaCa-2 = assay: Antiproliferative activity against human MiaPaCa2 cells after 72 hrs by MTT test; assay type: functional, cell-based; details: MIA PaCa-2, 72 h; procedure, shortened: as §1
SW-620 = assay: Antiproliferative activity against human SW620 cells after 72 hrs by MTT test; assay type: functional, cell-based; details: SW-620, 72 h; procedure, shortened: as §1
MCF7 = assay: Antiproliferative activity against human MCF7 cells after 72 hrs by MTT test; assay type: functional, cell-based; details: MCF7, 72 h; procedure, shortened: as §1
WI-38 = assay: Antiproliferative activity against human WI38 cells after 72 hrs by MTT test; assay type: functional, cell-based; details: WI-38, 72 h; procedure, shortened: as §1
DNA = assay: Binding affinity to calf thymus DNA in aqueous solution at pH 7.0 by thermal denaturation; assay type: nucleic-acid assay; details: Bos taurus
Procedure, shortened: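 ct-DNA in sodium cacodylate buffer, pH 7.0, I = 0.05 mol dm^-3, concentration taken as phosphate. Compound added at r[compd]/[ct-DNA] = 0.3. Melting followed by absorbance at 260 nm, with ligand absorbance subtracted and curves normalized. Tm taken as the transition midpoint (first derivative or tangent method). ΔTm = Tm(complex) − Tm(free DNA), averaged over at least two runs.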

Question: How did the IC50 (HEp-2) turn out when `COc1cccc(/C=N/NC(=S)Nc2ccccc2)c1O` was run?
Answer: 1.6 µM

Question: And the IC50 (HeLa)?
Answer: 1.7 µM

Question: And the IC50 (MIA PaCa-2)?
Answer: 2.5 µM

Question: And the IC50 (SW-620)?
Answer: 1.6 µM

Question: What about the IC50 (MCF7) of the same compound?
Answer: 3 µM

Question: And the IC50 (WI-38)?
Answer: 1.4 µM

Question: Which results are given for `CCN(CC)c1ccc(/C=N/NC(N)=S)c(O)c1`?
Answer: IC50 (HEp-2): 0.9 µM; IC50 (HeLa): 2 µM; IC50 (MIA PaCa-2): > 5 µM; IC50 (SW-620): 3 µM; IC50 (MCF7): 0.4 µM; IC50 (WI-38): 0.2 µM

Question: What does the source list for `NC(=S)N/N=C/c1ccccc1O`?
Answer: Activity (DNA): inactive; IC50 (HEp-2): ≥ 5 µM; IC50 (HeLa): ≥ 5 µM; IC50 (MIA PaCa-2): > 5 µM; IC50 (SW-620): > 5 µM; IC50 (MCF7): ≥ 5 µM; IC50 (WI-38): ≥ 5 µM

Question: What does the source list for `CCN(CC)c1ccc(/C=N/NC(=S)Nc2ccccc2)c(O)c1`?
Answer: Activity (DNA): inactive; IC50 (HEp-2): 0.3 µM; IC50 (HeLa): 0.7 µM; IC50 (MIA PaCa-2): 0.2 µM; IC50 (SW-620): 0.6 µM; IC50 (MCF7): 1.2 µM; IC50 (WI-38): 0.3 µM

Question: With `Oc1ccccc1/C=N/NC(=S)Nc1ccccc1` as the compound, how does the Activity (DNA) read?
Answer: inactive

Question: What about the IC50 (HEp-2) of the same compound?
Answer: 2.4 µM

Question: What about the IC50 (HeLa) of the same compound?
Answer: 1.5 µM

Question: And the IC50 (MIA PaCa-2)?
Answer: 2.4 µM

Question: What about the IC50 (SW-620) of the same compound?
Answer: 2 µM

Question: And the IC50 (MCF7)?
Answer: 4 µM

Question: What about the IC50 (WI-38) of the same compound?
Answer: 1.3 µM

Question: `NC(=S)N/N=C/c1c(O)ccc2ccccc12` was tested. Which IC50 (HEp-2) did it give?
Answer: 0.2 µM

Question: And the IC50 (HeLa)?
Answer: 0.2 µM

Question: What about the IC50 (MIA PaCa-2) of the same compound?
Answer: > 5 µM

Question: What about the IC50 (SW-620) of the same compound?
Answer: 4.7 µM

Question: And the IC50 (MCF7)?
Answer: > 5 µM

Question: And the IC50 (WI-38)?
Answer: ≥ 5 µM

From ChEMBL document CHEMBL1157178, “Novel thiosemicarbazone derivatives as potential antitumor agents: Synthesis, physicochemical and structural properties, DNA interactions and antiproliferative activity” (Bioorg Med Chem, 2008)
